Measurements reported in ChEMBL document CHEMBL1135917, “Human somatostatin receptor specificity of backbone-cyclic analogues containing novel sulfur building units” (J Med Chem, 2002).
*1 amine or outer side, *2 acyl side, *3 side chain or, on linkers, in order; H or OH if unused. Where a SMILES comes first, the peptide text is derived from it. Bridges are numbered along the chain shown (N, C = ends). [ ]: non-standard residue; d: D form. N(2-mercaptoethyl)Gly = O=C(CN(CCS[*:3])[*:1])[*:2]

What was measured:
[1] = molecular target: Somatostatin receptor type 1 (Homo sapiens, UniProt P30872); assay: Binding affinity of human Somatostatin receptor type 1 (hsst1) by the displacement of [125I]- Tyr11 somatostatin-14 in CHO-K1 cells.; type: cell-based
Outline: (§1)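 Membranes from CHO-K1 cells stably expressing each cloned human receptor, prepared in 50 mM Tris-HCl pH 7.8 with EGTA, MgCl2 and protease inhibitors. Membranes (0.2 or 0.4 mg/mL protein, receptor-dependent) incubated with 125I-Tyr11 somatostatin-14 for 45 min at room temperature. Nonspecific binding taken with […] somatostatin. Bound ligand separated by GF/C filtration and counted. Triplicate wells, at least two experiments. IC50 taken from inhibition curves, mean ± SEM.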

[2] = molecular target: Somatostatin receptor type 3 (Homo sapiens, UniProt P32745); assay: Binding affinity of human Somatostatin receptor type 3 (hsst3) by the displacement of [125I]- Tyr11 somatostatin-14 in CHO-K1 cells; type: cell-based; outline: as §1
[3] = molecular target: Somatostatin receptor type 2 (Homo sapiens, UniProt P30874); assay: Binding affinity of human Somatostatin receptor type 2 (hsst2) by the displacement of [125I]- Tyr11 somatostatin-14 in CHO-K1 cells; type: cell-based; outline: as §1
[4] = molecular target: Somatostatin receptor type 4 (Homo sapiens, UniProt P31391); assay: Binding affinity of human Somatostatin receptor type 4 (hsst4) by the displacement of [125I]- Tyr11 somatostatin-14 in CHO-K1 cells; type: cell-based; outline: as §1
[5] = molecular target: Somatostatin receptor type 5 (Homo sapiens, UniProt P35346); assay: Binding affinity of human Somatostatin receptor type 5 (hsst5) by the displacement of [125I]- Tyr11 somatostatin-14 in CHO-K1 cells; type: cell-based; outline: as §1
[6] = Half life in renal homogenate; type: ADME, tissue-based
Outline: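 Peptides at 0.4 mg/mL final were incubated in rat renal homogenate at 37 °C for up to 4 h. Samples were taken at several time points. The fraction of intact peptide was measured by HPLC from the loss of major-peak area.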

Sequence of Somatostatin receptor type 2 (P30874 whole entry): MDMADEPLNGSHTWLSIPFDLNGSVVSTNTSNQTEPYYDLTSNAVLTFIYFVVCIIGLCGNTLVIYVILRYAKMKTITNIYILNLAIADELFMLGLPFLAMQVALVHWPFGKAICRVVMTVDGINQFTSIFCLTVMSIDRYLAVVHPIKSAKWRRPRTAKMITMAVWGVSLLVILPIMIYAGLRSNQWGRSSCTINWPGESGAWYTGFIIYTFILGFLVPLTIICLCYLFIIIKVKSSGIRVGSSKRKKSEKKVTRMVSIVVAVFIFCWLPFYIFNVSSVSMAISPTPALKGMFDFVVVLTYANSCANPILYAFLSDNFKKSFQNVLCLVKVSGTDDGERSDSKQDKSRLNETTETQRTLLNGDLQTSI
Sequence of Somatostatin receptor type 5 (P35346 whole entry): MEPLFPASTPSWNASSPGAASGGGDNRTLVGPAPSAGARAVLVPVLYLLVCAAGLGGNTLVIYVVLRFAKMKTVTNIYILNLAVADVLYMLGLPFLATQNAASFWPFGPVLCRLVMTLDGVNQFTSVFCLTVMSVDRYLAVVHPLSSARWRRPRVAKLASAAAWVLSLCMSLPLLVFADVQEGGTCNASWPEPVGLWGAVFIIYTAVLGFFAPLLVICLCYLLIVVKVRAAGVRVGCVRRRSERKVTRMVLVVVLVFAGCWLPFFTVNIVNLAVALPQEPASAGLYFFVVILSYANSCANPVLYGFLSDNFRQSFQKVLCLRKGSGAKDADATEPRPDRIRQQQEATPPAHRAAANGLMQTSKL
Sequence of Somatostatin receptor type 1 (P30872 whole entry): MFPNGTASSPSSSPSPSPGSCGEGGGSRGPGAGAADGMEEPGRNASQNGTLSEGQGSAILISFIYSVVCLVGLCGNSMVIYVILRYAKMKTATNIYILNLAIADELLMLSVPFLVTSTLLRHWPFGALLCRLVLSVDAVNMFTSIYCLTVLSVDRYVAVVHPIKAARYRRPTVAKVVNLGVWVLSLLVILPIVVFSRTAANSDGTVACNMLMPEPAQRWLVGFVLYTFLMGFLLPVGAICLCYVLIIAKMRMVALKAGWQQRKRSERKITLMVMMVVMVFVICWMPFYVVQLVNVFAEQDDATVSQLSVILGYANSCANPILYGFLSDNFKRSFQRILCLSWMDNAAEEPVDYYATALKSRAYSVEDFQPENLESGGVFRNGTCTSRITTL
Sequence of Somatostatin receptor type 3 (P32745 whole entry): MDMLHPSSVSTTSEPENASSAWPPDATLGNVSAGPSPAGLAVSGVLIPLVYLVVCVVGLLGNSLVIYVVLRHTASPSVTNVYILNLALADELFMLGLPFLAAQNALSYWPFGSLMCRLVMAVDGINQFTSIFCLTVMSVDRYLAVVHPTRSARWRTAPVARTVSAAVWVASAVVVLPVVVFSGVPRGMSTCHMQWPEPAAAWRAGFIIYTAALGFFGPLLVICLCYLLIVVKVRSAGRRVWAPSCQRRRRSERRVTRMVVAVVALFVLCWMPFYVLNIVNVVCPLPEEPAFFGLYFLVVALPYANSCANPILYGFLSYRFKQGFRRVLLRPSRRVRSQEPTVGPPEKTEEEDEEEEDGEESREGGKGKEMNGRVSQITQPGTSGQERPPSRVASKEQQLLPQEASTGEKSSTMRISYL
Sequence of Somatostatin receptor type 4 (P31391 whole entry): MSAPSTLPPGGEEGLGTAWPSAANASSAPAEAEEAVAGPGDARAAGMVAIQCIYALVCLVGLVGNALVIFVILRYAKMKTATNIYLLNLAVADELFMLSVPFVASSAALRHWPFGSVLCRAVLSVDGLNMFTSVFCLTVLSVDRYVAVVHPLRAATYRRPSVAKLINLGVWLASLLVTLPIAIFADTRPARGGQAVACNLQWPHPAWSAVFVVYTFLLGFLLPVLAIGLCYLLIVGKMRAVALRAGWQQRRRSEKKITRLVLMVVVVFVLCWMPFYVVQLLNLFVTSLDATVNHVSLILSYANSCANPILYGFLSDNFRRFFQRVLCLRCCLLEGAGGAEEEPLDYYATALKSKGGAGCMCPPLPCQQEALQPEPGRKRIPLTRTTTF

SMILES: C[C@@H](O)[C@@H]1NC(=O)[C@@H](CCCCN)NC(=O)[C@@H](Cc2c[nH]c3ccccc23)NC(=O)[C@@H](Cc2c[nH]c3ccccc23)NC(=O)[C@H](Cc2ccccc2)NC(=O)CN(C(=O)[C@@H](N)Cc2ccccc2)CCSSCCN(CC(N)=O)C(=O)[C@@H](Cc2ccccc2)NC1=O
- IC50 ([1]; cho-k1): > 1000 nM
- IC50 ([2]; cho-k1): > 100 nM
- IC50 ([3]; cho-k1): 2.5 nM
- IC50 ([4]; cho-k1): > 100 nM
- IC50 ([5]; cho-k1): 18.2 nM

SMILES: C[C@@H](O)[C@@H]1NC(=O)[C@H](CCCCN)NC(=O)[C@@H](Cc2c[nH]c3ccccc23)NC(=O)[C@H](Cc2c[nH]c3ccccc23)NC(=O)[C@H](Cc2ccccc2)NC(=O)[C@@H](N)CSSCCN(CC(N)=O)C(=O)[C@H](Cc2ccccc2)NC1=O (H-CFW[dW]KTF[N(2-mercaptoethyl)Gly]-NH2; disulfide 1-8)
- IC50 [1]: > 1000 nM
- IC50 [2]: 40.7 nM
- IC50 [3]: 5.2 nM
- IC50 [4]: 41.1 nM
- half-life [6]: 180 min
- IC50 [5]: 1.2 nM

SMILES: C[C@@H](O)[C@@H]1NC(=O)[C@H](CCCCN)NC(=O)[C@@H](Cc2c[nH]c3ccccc23)NC(=O)[C@H](Cc2c[nH]c3ccccc23)NC(=O)[C@H](Cc2ccccc2)NC(=O)CNCCSSCCN(CC(N)=O)C(=O)[C@H](Cc2ccccc2)NC1=O
- IC50 [1]: > 1000 nM
- IC50 [2]: > 100 nM
- IC50 [3]: 4.1 nM
- IC50 [4]: 49.5 nM
- IC50 [5]: 7.8 nM

SMILES: C[C@@H](O)[C@@H]1NC(=O)[C@H](CCCCN)NC(=O)[C@@H](Cc2c[nH]c3ccccc23)NC(=O)[C@H](Cc2c[nH]c3ccccc23)NC(=O)[C@H](Cc2ccccc2)NC(=O)CCCNC(=O)CCCN(CC(N)=O)C(=O)[C@H](Cc2ccccc2)NC1=O
- IC50 [1]: > 1000 nM
- IC50 [2]: > 100 nM
- IC50 [3]: 3 nM
- IC50 [4]: 7 nM
- IC50 [5]: 1 nM

SMILES: C[C@@H](O)[C@@H]1NC(=O)[C@H](CCCCN)NC(=O)[C@@H](Cc2c[nH]c3ccccc23)NC(=O)[C@H](Cc2c[nH]c3ccccc23)NC(=O)[C@H](Cc2ccccc2)NC(=O)CCSSCCN(CC(N)=O)C(=O)[C@H](Cc2ccccc2)NC1=O
- IC50 [1]: > 1000 nM
- IC50 [2]: > 100 nM
- IC50 [3]: 1.3 nM
- IC50 [4]: > 100 nM
- IC50 [5]: 2.8 nM

SMILES: C[C@@H](O)[C@@H]1NC(=O)[C@@H](CCCCN)NC(=O)[C@@H](Cc2c[nH]c3ccccc23)NC(=O)[C@@H](Cc2c[nH]c3ccccc23)NC(=O)[C@H](Cc2ccccc2)NC(=O)C(NC(=O)[C@@H](N)Cc2ccccc2)CSSCCN(CC(N)=O)C(=O)[C@@H](Cc2ccccc2)NC1=O (stereo not given in full)
- IC50 ([1]; cho-k1): > 1000 nM
- IC50 ([2]; cho-k1): > 100 nM
- IC50 ([3]; cho-k1): 12.8 nM
- IC50 ([4]; cho-k1): 35.9 nM
- IC50 ([5]; cho-k1): 4.5 nM

SMILES: C[C@@H](O)[C@@H]1NC(=O)[C@H](CCCCN)NC(=O)[C@@H](Cc2c[nH]c3ccccc23)NC(=O)[C@H](Cc2c[nH]c3ccccc23)NC(=O)[C@H](Cc2ccccc2)NC(=O)CSSCCN(CC(N)=O)C(=O)[C@H](Cc2ccccc2)NC1=O
- IC50 [1]: > 1000 nM
- IC50 [2]: 15.6 nM
- IC50 [3]: 28.7 nM
- IC50 [4]: > 100 nM
